Screens from PubChem.
GPR7 antagonist = blocks human GPR7 receptor signaling; P48145; GPR7-expressing cells, fluorescence antagonist assay; inhibition, % at 4.4 µM; 290,000 tested, 1.1% active; AID 1861; in the data active means inhibition above about 16%, passing the limit was not always enough;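 further: cells stimulated with the agonist NPW; 0% = agonist with vehicle and 100% = vehicle without agonist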
Target sequence (P48145 whole entry, looked up): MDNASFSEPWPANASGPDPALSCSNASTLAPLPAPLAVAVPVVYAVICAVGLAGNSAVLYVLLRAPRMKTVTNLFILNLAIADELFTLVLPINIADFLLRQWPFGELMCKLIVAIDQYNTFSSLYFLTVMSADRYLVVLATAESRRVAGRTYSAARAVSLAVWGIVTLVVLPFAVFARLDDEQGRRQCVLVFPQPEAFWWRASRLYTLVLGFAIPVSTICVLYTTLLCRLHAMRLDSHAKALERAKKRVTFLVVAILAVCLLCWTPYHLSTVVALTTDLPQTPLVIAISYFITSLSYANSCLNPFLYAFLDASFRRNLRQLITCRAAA
OX1R antag-1 = OX1R (human) antagonism; inhibition, % at 6.6 µM; OX1R-expressing cells, FRET antagonist read-out; O43613; 330,000 tested, 1.8% active; AID 485270; in the data active means inhibition mostly above about 38%, no sharp cut-off; inactive means mostly below about 40%;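 further: 0% = agonist challenge alone and 100% = reference antagonist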
CHO parental Ca = counter-screen: ATP calcium response change in parental CHO cells; parental CHO-K1, ATP-induced calcium, Fluo-8 fluorescence; inhibition, % at 5.6 µM; 330,000 tested, 0.63% active;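 active means inhibition above that plate's mean sample inhibition plus 3 SD, cut at about 26% in these data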;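 further: 0% = ATP-challenged DMSO wells and 100% = DMSO wells without ATP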
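Material: parental CHO cells / Compound: single nominal dose of 5.6 µM per compound / Signal: Fluo-8 fluorescence / Replicates: singlicate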
OX1R antag-2 = blocks the human orexin 1 receptor; CHO/OX1R cells, Fluo-8 calcium fluorescence, orexin A; AID 434989; O43613; inhibition, % at 5 µM; 330,000 tested, 0.43% active;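 active means inhibition above its plate's threshold, mean inhibition of all tested compounds on the plate plus 3 SD, cut at about 37% in these data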;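 further: 0% = orexin A challenge wells and 100% = SB-334867-A antagonist wells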
GalR3 antag = blocks the human galanin receptor 3; O60755; HEK293 GalR3-CNG cAMP membrane potential fluorescence; galR3 body fused to GalR1 C-terminus; 360,000 tested, 0.44% active; inhibition, % at 3 µM;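 active means inhibition above the screen-wide average plus 3 SD, cut at about 13% in these data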;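 further: forskolin and galanin both at EC90 stimulate the cells; cAMP rise reported by CNG channel membrane potential dye signal; 0% = forskolin plus galanin with DMSO and 100% = forskolin alone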
Target sequence (O60755 1-299 limits assumed): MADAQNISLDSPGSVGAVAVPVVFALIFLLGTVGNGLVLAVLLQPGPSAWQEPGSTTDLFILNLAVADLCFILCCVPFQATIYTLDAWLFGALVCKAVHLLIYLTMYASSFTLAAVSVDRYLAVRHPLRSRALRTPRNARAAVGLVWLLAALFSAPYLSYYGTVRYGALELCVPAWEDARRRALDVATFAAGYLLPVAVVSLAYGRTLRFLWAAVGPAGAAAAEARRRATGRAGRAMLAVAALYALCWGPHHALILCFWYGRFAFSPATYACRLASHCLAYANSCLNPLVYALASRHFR
* = called active by the depositor; / = not tested or not shown. Rows were chosen to be rich in hits. Some 3.1% of all compounds tested hit in one or more screens of this group.

SMILES | GPR7 antagonist | OX1R antag-1 | CHO parental Ca | OX1R antag-2 | GalR3 antag
COc1ccccc1OCCSc1nnnn1-c1ccc(C)cc1 | / | 16.2 | 40.1* | -41.2 | -1.4
COC(=O)[C@]12C[C@H](CC(=O)NCCC(C)C)C(=O)N(Cc3ccc4c(c3)OCO4)C1=C[C@H](COCc1ccccc1)O[C@@H]2C | / | / | / | / | -6.0
CCCc1cc(-c2[nH]ncc2-c2ccc3c(c2)OCCCO3)c(O)cc1O | -1.5 | 15.4 | 13.7 | 10.0 | 4.2
O=C(CS(=O)(=O)c1ccccc1)c1ccc2c(c1)OCCO2 | 17.9* | 44.2 | 0.9 | -0.3 | 1.4
CCCCNC(=O)COC(=O)CNC(=O)c1cc(Cl)cc([N+](=O)[O-])c1 | 0.0 | 76.8* | -8.8 | -8.6 | -1.3
CC(C)=CCC[C@](C)(O[C@@H]1O[C@H](CO[C@@H]2O[C@H](CO)[C@@H](O)[C@H](O)[C@H]2O)[C@@H](O)[C@H](O)[C@H]1O)C1CC[C@]2(C)C1C(=O)CC1[C@@]3(C)CC[C@H](O[C@H]4O[C@@H](CO)[C@H](O)[C@@H](O)[C@@H]4O)C(C)(C)C3CC[C@]12C (some centres undefined) | / | 3.2 | -0.4 | 7.3 | -0.4
Cc1ccccc1CN1[C@@H](CC2CCCCC2)COCCS1(=O)=O | -1.9 | 68.4* | -31.7 | -32.6 | -4.7
CCc1nc2ccc(C(=O)Nc3ccc(OC)c(OC)c3)cn2c1N(CCC(C)C)CCN(C)C | / | / | / | / | -6.0
Cc1ccc(Cl)cc1N1CCN(S(=O)(=O)N2CCCCC2)CC1 | 22.7* | 14.7 | -25.2 | -40.9 | -0.6
CC(C)CC1OC(C(C)C)Cc2[nH]c(=S)[nH]c(=O)c21 (centres undefined) | / | / | / | / | -7.5
CCOC(=O)c1ccc(NC(=O)CCc2nc(-c3ccc(C)cc3)no2)cc1 | -4.3 | 13.6 | 32.8* | -0.2 | -2.1
CCOC(=O)C1(CC2CCCCO2)CCN(Cc2nccn2-c2ccc(OC)cc2)CC1 (centres undefined) | -0.3 | 24.2 | -1.6 | -31.3 | -7.6
CC(=O)C1CN(S(=O)(=O)c2ccc(C)cc2)C(c2ccccc2)CC1C (centres undefined) | / | / | / | / | -7.9
COCc1[nH]nc2c1C(c1ccccc1)NC2=O (centres undefined) | / | / | / | / | 1.6
O=C(Nc1ccccc1)c1ccc2nc(-c3ccco3)c(-c3ccco3)nc2c1 | -0.9 | 101.9* | -24.4 | 70.8* | -1.5
Cc1cccc(C)c1-n1nnnc1C(c1ccnc2ccccc12)N(C)Cc1ccc(Cl)c(Cl)c1 (centres undefined) | / | / | / | / | -6.9
CCc1nc2ccc(C(=O)NCCCn3ccnc3)cn2c1N(C)Cc1cc2ccccc2s1 | / | / | / | / | 0.0
CCN(C(=O)CSc1nnc(-c2ccccc2)o1)c1c(N)n(Cc2ccccc2)c(=O)[nH]c1=O | 4.5 | 70.1* | -16.6 | 0.8 | -3.3
COC(=O)C1=CN(c2ccc(F)cc2)C(N)=C(C#N)C1c1ccc(-c2ccccc2)cc1 (centres undefined) | / | / | / | / | -6.0
C=CCN1CC(COCCCC)Oc2ccc(Cl)cc2S1(=O)=O (centres undefined) | / | / | / | / | -9.4
CCOc1ccc(C(=O)N/N=C/c2cccc3cccnc23)cc1 | -9.2 | 74.2* | -31.6 | -16.3 | -1.0
Cc1ccc(NC(=O)C2CCN(S(=O)(=O)c3ccc4c(c3)NC(=O)C(C)S4)CC2)c(Cl)c1 (centres undefined) | 0.3 | -1.6 | -9.0 | -17.3 | -7.3
CC1CCN(C(=O)c2ncn3c2C(=O)NC[C@@H]3C)CC1 | / | / | / | / | -2.5
COC(=O)CC1C(=O)NCCN1C(=O)c1cc([N+](=O)[O-])ccc1Cl (centres undefined) | -7.2 | 4.1 | 4.1 | -29.0 | -8.3
Cc1noc(C)c1CSc1nc2ccccc2nc1NS(=O)(=O)c1ccc(Cl)cc1 | -11.4 | 60.8* | -7.6 | -9.2 | /
SMILES | GPR7 antagonist | OX1R antag-1 | CHO parental Ca | OX1R antag-2 | GalR3 antag
CCn1c(SCC(=O)Nc2nc3c(s2)CCCC3)nnc1-c1ccccc1 | -10.1 | 48.8* | -26.2 | -11.7 | -3.3
COC(=O)c1sc(NC(=O)COc2ccc(OC)cc2)nc1C | 7.1 | 17.7 | -15.9 | -15.8 | -5.3
O=S(=O)(c1ccccc1Br)N(Cc1ccccc1)CC(O)COCc1ccccc1 (centres undefined) | / | 36.2* | -16.2 | 41.1 | -1.1
Nc1ccc2oc(-c3ccccc3Cl)nc2c1 | 0.0 | 15.0 | -2.5 | 10.9 | 6.7
COc1ccc(OC)c(C(=O)NC2CCSc3ccccc32)c1 (centres undefined) | -0.9 | 47.1* | -24.0 | -21.3 | -8.5
N#CC(C#N)=C1C=CC=CN1/C(=C\c1ccco1)C(=O)c1ccccc1 | 39.4* | 51.0 | 32.1 | 5.8 | 8.1
CCCN1CCCCC(NC(=O)c2ccc(F)c(F)c2)C1=O (centres undefined) | / | / | / | / | -5.6
COC(=O)C1=C(C)N(C)C(=NCc2cc(OC)c(OC)c(OC)c2)NC1c1cccc(C(F)(F)F)c1 (centres undefined) | / | / | / | / | -4.0
CCOC(=O)N1CCN(CC(=O)Nc2ccc(F)cc2F)CC1 | -1.6 | 15.2 | 28.5* | -0.4 | -8.5
CCCCCCCCN1C(=O)[C@@H](CC(=O)NCCCOC)C[C@@]2(C(=O)OC)C1=C[C@H](C(C)(C)C)O[C@@H]2C | / | / | / | / | -5.6
CC(=O)OCC1O[C@@H](O[C@@H]2C[C@H]3C(C)(C)[C@H](OC(C)=O)CC[C@]3(C)[C@H]3CC[C@]45C[C@]4(CC[C@H]5[C@@H](C)C[C@@H](O)[C@H](O)C(C)(C)O)[C@@]32C)[C@H](O)[C@@H](O)[C@@H]1O (some centres undefined) | 10.2 | 23.4 | 100.1* | 67.4* | /
COCCn1c(SCC#N)nnc1-c1ccc([N+](=O)[O-])cc1 | 2.4 | 72.1* | -5.7 | -15.1 | -6.0
CCC(CC)=NNc1ccc(S(N)(=O)=O)cc1[N+](=O)[O-] | 2.0 | 45.7* | 3.9 | -0.5 | -1.4
CC1(C)CC(NC(=O)COc2ccc([N+](=O)[O-])cc2)CC(C)(C)N1 | -5.8 | 20.4 | -10.7 | -22.2 | -5.1
CCCCN(CC)CCNC(=O)C1CCN(S(=O)(=O)c2cccc3nsnc23)CC1 | -14.5 | 51.2* | -16.8 | -21.9 | 1.4
O=C(/C=C/c1ccc([N+](=O)[O-])s1)N1CCCCC1 | -17.5 | 74.0* | -24.6 | -30.6 | -8.5
CCOC(=O)c1c(C)[nH]c(C(=O)CSc2ccccc2)c1C | 0.0 | 19.7 | 6.3 | -10.0 | 3.5
NC1=NC(=O)/C(=C\c2cc([N+](=O)[O-])ccc2Cl)S1 | -8.9 | 49.3* | 3.5 | -14.1 | -2.4
O=C(CSc1ncnc2[nH]ncc12)Nc1nc(-c2ccc(F)c(F)c2)cs1 | -9.0 | 51.6* | 42.2* | 45.3* | -5.0
Cc1ccn2c(-c3csc(NCc4ccccc4)n3)c(C)nc2c1 | -9.6 | 59.0 | 28.4 | 43.4* | -7.0
O=C(Cn1ncc2c1-c1ccccc1OC2)N(Cc1ccco1)C1CCCCC1 | -0.6 | 37.0* | -13.3 | -10.3 | /
O=C(O)c1ccc(S(=O)(=O)/N=C2\C=C(Nc3ccccc3F)C(=O)c3ccccc32)cc1 | -38.2 | 63.4* | -16.6 | -11.4 | -10.8
COc1ccccc1N(CC(O)Cn1c(C)nc2ccccc21)S(=O)(=O)c1ccccc1 (centres undefined) | 1.1 | 63.0* | -17.9 | 9.7 | -3.5
C=CCN1C(=O)/C(=C2/Sc3ccccc3N2CC)SC1=S | -6.1 | 8.8 | -7.3 | -12.9 | -0.4
